22 molecules from ChEMBL document CHEMBL3774379, “Synthesis and biological evaluation of quinoline derivatives as potential anti-prostate cancer agents and Pim-1 kinase inhibitors” (Bioorg Med Chem, 2016) can be followed below.

Calls of active or inactive are those of the source. The rule behind the calls is not given here.

Assay [1] has as its target T1, Serine/threonine-protein kinase pim-1 (Homo sapiens, UniProt P11309). Description: Inhibition of Pim1 kinase in human PC3 cells assessed as decrease in BAD phosphorylation level at 8 to 16 uM after 24 hrs by Western blot analysis. The settings on record: PC-3. It counts as cell-based.
Target sequence in this assay (P11309 whole entry, looked up): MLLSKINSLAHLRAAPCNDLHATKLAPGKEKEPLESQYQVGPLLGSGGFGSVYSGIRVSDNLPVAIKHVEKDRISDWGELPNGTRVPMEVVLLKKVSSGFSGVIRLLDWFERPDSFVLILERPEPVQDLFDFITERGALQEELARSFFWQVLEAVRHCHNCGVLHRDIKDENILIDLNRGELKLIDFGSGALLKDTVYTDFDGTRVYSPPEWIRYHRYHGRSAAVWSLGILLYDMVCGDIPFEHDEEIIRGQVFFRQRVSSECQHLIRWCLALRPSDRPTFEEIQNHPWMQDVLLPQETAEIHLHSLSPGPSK
The target in assay [2] is T1, Serine/threonine-protein kinase pim-1. Nature of the assay: Inhibition of Pim1 kinase in human PC3 cells assessed as increase in p21 level at 8 to 16 uM after 24 hrs by Western blot analysis. The assay is classed as cell-based. The settings on record: PC-3.
Target sequence in this assay (P11309 whole entry, looked up): as above
Assay [3] has the same target. Description: Inhibition of Pim1 kinase in human PC3 cells assessed as increase in p27 level at 8 to 16 uM after 24 hrs by Western blot analysis. The settings on record: PC-3. The assay is classed as cell-based.
Target sequence in this assay (P11309 whole entry, looked up): as above
For assay [4] the target is unchanged. Description: Inhibition of Pim1 kinase (unknown origin) using substrate S3 after 50 mins by HTRF assay.
Target sequence in this assay (P11309 whole entry): as the sequence (P11309 whole entry, looked up) above
The next assay concerns PC-3. Nature of the assay: Induction of ERK phosphorylation in human PC3 cells at 8 to 16 uM after 24 hrs by Western blot analysis. It counts as cell-based.
A short description of assay [5]: Cell cycle arrest in human PC3 cells assessed as cell accumulation at sub-G1 phase at 8 uM after 48 hrs by Propidium Iodide staining based flow cytometric analysis (reference value: 2.5%). It counts as functional. The settings on record: PC-3. In outline: (§1)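 PC-3 cells in six-well plates treated 0, 8, 12 or 16 μM for 24 or 48 h. Floating and adherent cells pooled, PBS-washed, fixed in ice-cold 70% ethanol at -20°C overnight, treated with 1 mg/mL RNase at 37°C for 30 min, stained with PI at 50 μg/mL final. DNA content read by flow cytometry, excitation 488 nm, emission 625 nm.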

Assay [6] in a line: Cell cycle arrest in human PC3 cells assessed as cell accumulation at G0/G1 phase at 8 uM after 48 hrs by Propidium Iodide staining based flow cytometric analysis (reference value: 57.9%). It counts as functional. The settings on record: PC-3. Summed up: as §1
A short description of assay [7]: Cell cycle arrest in human PC3 cells assessed as cell accumulation at G2/M phase at 8 uM after 48 hrs by Propidium Iodide staining based flow cytometric analysis (reference value: 32.4%). The assay is classed as functional. The settings on record: PC-3. Summed up: as §1
Assay [8] can be described thus: Antiproliferative activity against human PC3 cells after 96 hrs by MTT assay. The assay is classed as functional. The settings on record: PC-3, 96 h. Summed up: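 PC-3 cells grown in RPMI1640 with 10% heat-inactivated FBS; seeded 2×10³ cells/well, 24 h at 37°C, 5% CO₂, then compound at various concentrations for 96 h. MTT (2 mg/mL) added for 4 h, formazan dissolved in DMSO, absorbance 570 nm. GI₅₀ from inhibition ratios versus untreated cells; three independent experiments, mean reported.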

Assay [9] can be described thus: Cell cycle arrest in human PC3 cells assessed as cell accumulation at sub-G1 phase at 12 uM after 48 hrs by Propidium Iodide staining based flow cytometric analysis (reference value: 2.5%). The settings on record: PC-3. The assay is classed as functional. Summed up:
as §1

A short description of assay [10]: Cell cycle arrest in human PC3 cells assessed as cell accumulation at G0/G1 phase at 12 uM after 48 hrs by Propidium Iodide staining based flow cytometric analysis (reference value: 57.9%). The assay is classed as functional. The settings on record: PC-3. Summed up:
as §1

Assay [11] can be described thus: Cell cycle arrest in human PC3 cells assessed as cell accumulation at G2/M phase at 12 uM after 48 hrs by Propidium Iodide staining based flow cytometric analysis (reference value: 32.4%). The settings on record: PC-3. It counts as functional. Summed up:
as §1

Assay [12] is described as follows: Cell cycle arrest in human PC3 cells assessed as cell accumulation at sub-G1 phase at 16 uM after 48 hrs by Propidium Iodide staining based flow cytometric analysis (reference value: 2.5%). The settings on record: PC-3. The assay is classed as functional. Summed up: as §1
Assay [13] is described as follows: Cell cycle arrest in human PC3 cells assessed as cell accumulation at G0/G1 phase at 16 uM after 48 hrs by Propidium Iodide staining based flow cytometric analysis (reference value: 57.9%). The assay is classed as functional. The settings on record: PC-3. Summed up: as §1
A short description of assay [14]: Cell cycle arrest in human PC3 cells assessed as cell accumulation at G2/M phase at 16 uM after 48 hrs by Propidium Iodide staining based flow cytometric analysis (reference value: 32.4%). It counts as functional. The settings on record: PC-3. Summed up: as §1
Assay [15] in a line: Cell cycle arrest in human PC3 cells assessed as cell accumulation at sub-G1 phase at 8 uM after 24 hrs by Propidium Iodide staining based flow cytometric analysis (reference value: 1.7%). The settings on record: PC-3. The assay is classed as functional. In outline: as §1
The nature of assay [16]: Cell cycle arrest in human PC3 cells assessed as cell accumulation at G0/G1 phase at 8 uM after 24 hrs by Propidium Iodide staining based flow cytometric analysis (reference value: 57.1%). It counts as functional. The settings on record: PC-3. In outline: as §1
Assay [17] can be described thus: Cell cycle arrest in human PC3 cells assessed as cell accumulation at G2/M phase at 8 uM after 24 hrs by Propidium Iodide staining based flow cytometric analysis (reference value: 32%). The assay is classed as functional. The settings on record: PC-3. In outline: as §1
Assay [18] is described as follows: Cell cycle arrest in human PC3 cells assessed as cell accumulation at sub-G1 phase at 12 uM after 24 hrs by Propidium Iodide staining based flow cytometric analysis (reference value: 1.7%). The assay is classed as functional. The settings on record: PC-3. Summed up: as §1
Assay [19] can be described thus: Cell cycle arrest in human PC3 cells assessed as cell accumulation at G0/G1 phase at 12 uM after 24 hrs by Propidium Iodide staining based flow cytometric analysis (reference value: 57.1%). It counts as functional. The settings on record: PC-3. Summed up: as §1
Assay [20] is described as follows: Cell cycle arrest in human PC3 cells assessed as cell accumulation at G2/M phase at 12 uM after 24 hrs by Propidium Iodide staining based flow cytometric analysis (reference value: 32%). It counts as functional. The settings on record: PC-3. Summed up:
as §1

The nature of assay [21]: Cell cycle arrest in human PC3 cells assessed as cell accumulation at sub-G1 phase at 16 uM after 24 hrs by Propidium Iodide staining based flow cytometric analysis (reference value: 1.7%). It counts as functional. The settings on record: PC-3. Summed up: as §1
Assay [22] can be described thus: Cell cycle arrest in human PC3 cells assessed as cell accumulation at G0/G1 phase at 16 uM after 24 hrs by Propidium Iodide staining based flow cytometric analysis (reference value: 57.1%). The assay is classed as functional. The settings on record: PC-3. In outline:
as §1

Assay [23] is described as follows: Cell cycle arrest in human PC3 cells assessed as cell accumulation at G2/M phase at 16 uM after 24 hrs by Propidium Iodide staining based flow cytometric analysis (reference value: 32%). The assay is classed as functional. The settings on record: PC-3. Summed up:
as §1

Assay [24] deals with T1, Serine/threonine-protein kinase pim-1. Description: Inhibition of Pim1 kinase in human PC3 cells assessed as decrease in c-Myc level at 8 to 16 uM after 24 hrs by Western blot analysis. The settings on record: PC-3. It counts as cell-based.
Target sequence in this assay (P11309 whole entry, looked up): as above
For assay [25] the target is unchanged. Nature of the assay: Inhibition of Pim1 kinase in human PC3 cells assessed as decrease in 4E-BP1 phosphorylation level at 8 to 16 uM after 24 hrs by Western blot analysis. The settings on record: PC-3. It counts as cell-based.
Target sequence in this assay (P11309 whole entry, looked up): as above

For `Oc1ccc(Cl)c2ccc(Nc3ccccn3)nc12`, the inhibition entry in [1], in assay [2], in assay [3] and in assay [25] was “Dose-dependent effect” in each case. In assay [4], this molecule returned a half-inhibitory concentration (IC50) of 0.75 µM. Also, the outcome with PC-3 was Active. The Activity in assay [5] was 13.1%; in assay [6], 52.9%; in assay [7], 25%; in assay [9] it was 27.7%; in assay [10], 44.4%; in [11] it was 20%. Besides, the Activity in assay [12] worked out at 52.6%; in assay [13] it was 31%; in [14], 11%; in assay [15], 2.9%; in assay [16], 65.2%; in assay [17] it was 19.3%. The Activity came to 10.4% in [18]; 64.5% in assay [19]; 17.3% in [20]; 31.5% in [21]; 48.1% in [22]; 13.9% in assay [23]. For the same molecule, the Activity result in [24] was “Dose-dependent effect”. The molecule further came in with a GI50 in assay [8] of 1.29 µM.
`Oc1cccc2ccc(Sc3ccccn3)nc12` had an IC50 in [4] above 10 µM. In assay [8], this molecule registered a 50% growth inhibitory concentration (GI50) of 20.9 µM.
Take `CN1CCC(CNc2ccc3ncc(-c4cccc(OC(F)(F)F)c4)n3n2)CC1` [SGI-1776]: it took 4.86 µM to inhibit growth in assay [8] by half (GI50).
In turn, `Oc1cccc2ccc(Nc3cc(Cl)ccn3)nc12` yielded a GI50 in [8] of 2.81 µM.
`Oc1cccc2ccc(Nc3ccccn3)nc12` registered a GI50 in assay [8] of 2.6 µM. The GI50 values of the last two molecules are within 1.5-fold of each other.
Still for that read-out and setting: then `Oc1cccc2ccc(Oc3ccccn3)nc12`, with above 30 µM; and `COc1cccc2ccc(Nc3cc(Cl)ccn3)nc12`, with 11.8 µM; and `Oc1ccc(Br)c2ccc(Sc3ccccn3)nc12`, with 10.2 µM.
On to `Oc1ccc(Cl)c2ccc(Nc3cc(Cl)ccn3)nc12`, for which growth in [8] was halved (GI50) at 25.5 µM. This GI50 is about 2.5-fold higher than that of the molecule before.
With `Oc1ccc(Cl)c2ccc(Sc3ccccn3)nc12`, halving of growth in assay [8] (GI50) required 10.2 µM.
Regarding `COc1ccc(Cl)c2ccc(Nc3ccccn3)nc12`, growth in [8] was halved (GI50) at 29.2 µM.
Molecule `Cc1ccnc(Nc2ccc3c(Cl)ccc(O)c3n2)c1` came in with a GI50 in assay [8] of 10.2 µM.
On the same count and under the same terms, then `Clc1ccnc(Nc2ccc3ccccc3n2)c1`, with above 30 µM.
The same measure, in the same setting: the value for `COc1cccc2ccc(Nc3ccccn3)nc12` was 7.47 µM; that for `COc1cccc2ccc(Nc3cc(C)ccn3)nc12` was 3.82 µM; that for `COc1ccc(Cl)c2ccc(Nc3cc(C)ccn3)nc12` was above 30 µM.
Same read-out and setting: then `Cc1ccnc(Nc2ccc3cccc(O)c3n2)c1`, with 5.84 µM.
Turning to `c1ccc(Nc2ccc3ccccc3n2)nc1`, in assay [4], the IC50 is above 10 µM. The molecule also registered a GI50 in assay [8] above 30 µM.
As for `Oc1ccc(Cl)c2ccc(Oc3ccccn3)nc12`, the 50% growth inhibitory concentration (GI50) in [8] is above 30 µM.
Same read-out and setting: the value for `Oc1ccc(Br)c2ccc(Oc3ccccn3)nc12` was above 30 µM; that for `COc1ccc(Cl)c2ccc(Nc3cc(Cl)ccn3)nc12` was above 30 µM.
On the same count and under the same terms, then `Cc1ccnc(Nc2ccc3ccccc3n2)c1`, with 26.7 µM.
